In brackets after ≈: the same amount, converted by molar mass.
Experiments:
Format in all cases: functional
Mycobacterium alvei = assay: Antibacterial activity against nonpigmented rapidly growing Mycobacterium alvei after 3 days by broth microdilution method; conditions: Mycolicibacterium alvei, 72 h
Summary of the method: (§1)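 MIC by broth microdilution. Strains are collection strains and clinical isolates, grown on 5% sheep blood tryptic soy agar at 35°C for 4 days in room air. Inoculum is made straight from the blood agar plates in cation-supplemented Mueller-Hinton broth with 0.02% Tween 80. Doubling dilutions run 64 to 0.03 µg/ml. Plates are incubated at 30°C in room air and read at 3 days. E. coli ATCC 25922, S. aureus ATCC 29213 and E. faecalis ATCC 29212 serve as controls. MIC50 and MIC90 are given where ≥10 strains were tested, otherwise the range.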

[1] = system: Mycolicibacterium smegmatis; assay: Antibacterial activity against nonpigmented rapidly growing Mycobacterium smegmatis after 3 days by broth microdilution method; conditions: 72 h; summary of the method: as §1
Mycobacterium porcinum = assay: Antibacterial activity against nonpigmented rapidly growing Mycobacterium porcinum after 3 days by broth microdilution method; conditions: Mycolicibacterium porcinum, 72 h; summary of the method: as §1
Mycobacterium septicum = assay: Antibacterial activity against nonpigmented rapidly growing Mycobacterium septicum after 3 days by broth microdilution method; conditions: Mycolicibacterium septicum, 72 h; summary of the method: as §1
[2] = system: Mycobacterium mucogenicum; assay: Antibacterial activity against nonpigmented rapidly growing Mycobacterium mucogenicum after 3 days by broth microdilution method; conditions: Mycolicibacterium mucogenicum, 72 h; summary of the method: as §1
[3] = system: Mycolicibacterium mageritense; assay: Antibacterial activity against nonpigmented rapidly growing Mycobacterium mageritense after 3 days by broth microdilution method; conditions: 72 h; summary of the method: as §1
Mycobacterium wolinskyi = assay: Antibacterial activity against nonpigmented rapidly growing Mycobacterium wolinskyi after 3 days by broth microdilution method; conditions: Mycolicibacterium wolinskyi, 72 h; summary of the method: as §1
Mycobacteroides chelonae = assay: Antibacterial activity against nonpigmented rapidly growing Mycobacterium chelonae after 3 days by broth microdilution method; conditions: 72 h; summary of the method: as §1
[4] = system: Mycolicibacterium fortuitum; assay: Antibacterial activity against nonpigmented rapidly growing Mycobacterium fortuitum after 3 days by broth microdilution method; conditions: 72 h; summary of the method: as §1
[5] = system: Mycolicibacterium peregrinum; assay: Antibacterial activity against nonpigmented rapidly growing Mycobacterium peregrinum after 3 days by broth microdilution method; conditions: 72 h; summary of the method: as §1
[6] = system: Mycobacteroides abscessus; assay: Antibacterial activity against nonpigmented rapidly growing Mycobacterium abscessus after 3 days by broth microdilution method; conditions: 72 h; summary of the method: as §1

Row | Structure (SMILES) | MIC (Mycobacterium alvei) [mg/L] | MIC [1] [mg/L] | MIC (Mycobacterium porcinum) [mg/L] | MIC (Mycobacterium septicum) [mg/L] | MIC [2] [mg/L] | MIC [3] [mg/L] | MIC (Mycobacterium wolinskyi) [mg/L] | MIC50 (Mycobacteroides chelonae) [mg/L] | MIC90 (Mycobacteroides chelonae) [mg/L] | MIC50 [4] [mg/L] | MIC90 [4] [mg/L] | MIC50 [5] [mg/L] | MIC90 [5] [mg/L] | MIC50 [6] [mg/L] | MIC90 [6] [mg/L]
1 | CO[C@@]1(NC(=O)Cc2cccs2)C(=O)N2C(C(=O)O)=C(COC(N)=O)CS[C@@H]21 [CEFOXITIN] | 2 (≈ 4.68 µM) | 1 (≈ 2.34 µM) | 2 (≈ 4.68 µM) | 32 (≈ 74.9 µM) | 0.5 (≈ 1.17 µM) | 1 (≈ 2.34 µM) | 1 (≈ 2.34 µM) | – | – | – | – | – | – | – | –
2 | O=C(O)c1cn(C2CC2)c2cc(N3CCNCC3)c(F)cc2c1=O [CIPROFLOXACIN] | ≤ 0.03 | 0.12 (≈ 0.362 µM) | ≤ 0.03 | 0.12 (≈ 0.362 µM) | ≤ 0.03 | ≤ 0.03 | 0.25 (≈ 0.754 µM) | 0.12 (≈ 0.362 µM) | 2 (≈ 6.04 µM) | ≤ 0.03 | 0.12 (≈ 0.362 µM) | ≤ 0.03 | 0.06 (≈ 0.181 µM) | 2 (≈ 6.04 µM) | 8 (≈ 24.1 µM)
3 | CC[C@H]1OC(=O)[C@H](C)[C@@H](O[C@H]2C[C@@](C)(OC)[C@@H](O)[C@H](C)O2)[C@H](C)[C@@H](O[C@@H]2O[C@H](C)C[C@H](N(C)C)[C@H]2O)[C@](C)(O)C[C@@H](C)CN(C)[C@H](C)[C@@H](O)[C@]1(C)O [AZITHROMYCIN] | ≤ 0.03 | 0.06 (≈ 0.0801 µM) | 32 (≈ 42.7 µM) | 0.5 (≈ 0.668 µM) | ≤ 0.03 | 2 (≈ 2.67 µM) | 128 (≈ 171 µM) | 0.5 (≈ 0.668 µM) | 16 (≈ 21.4 µM) | 8 (≈ 10.7 µM) | > 64 | 0.5 (≈ 0.668 µM) | 64 (≈ 85.4 µM) | 0.5 (≈ 0.668 µM) | 2 (≈ 2.67 µM)
4 | NC[C@H]1O[C@H](O[C@H]2[C@H](O)[C@@H](O[C@H]3O[C@H](CO)[C@@H](O)[C@H](N)[C@H]3O)[C@H](N)C[C@@H]2N)[C@H](N)C[C@@H]1O [TOBRAMYCIN] | 4 (≈ 8.56 µM) | ≤ 0.03 | 1 (≈ 2.14 µM) | 0.5 (≈ 1.07 µM) | 1 (≈ 2.14 µM) | 8 (≈ 17.1 µM) | 8 (≈ 17.1 µM) | 4 (≈ 8.56 µM) | 16 (≈ 34.2 µM) | 16 (≈ 34.2 µM) | 32 (≈ 68.4 µM) | 4 (≈ 8.56 µM) | 8 (≈ 17.1 µM) | 8 (≈ 17.1 µM) | 16 (≈ 34.2 µM)
5 | C[C@H]1COc2c(N3CCN(C)CC3)c(F)cc3c(=O)c(C(=O)O)cn1c23.C[C@H]1COc2c(N3CCN(C)CC3)c(F)cc3c(=O)c(C(=O)O)cn1c23.O [LEVOFLOXACIN] | ≤ 0.03 | ≤ 0.03 | 0.06 | 0.12 | 0.06 | ≤ 0.03 | 0.06 | 0.5 | 8 | 0.06 | 0.25 | 0.06 | 0.25 | 16 | 32
6 | CC[C@H]1OC(=O)[C@H](C)[C@@H](O[C@H]2C[C@@](C)(OC)[C@@H](O)[C@H](C)O2)[C@H](C)[C@@H](O[C@@H]2O[C@H](C)C[C@H](N(C)C)[C@H]2O)[C@](C)(OC)C[C@@H](C)C(=O)[C@H](C)[C@@H](O)[C@]1(C)O [CLARITHROMYCIN] | ≤ 0.03 | ≤ 0.03 | 0.5 (≈ 0.668 µM) | ≤ 0.03 | ≤ 0.03 | 2 (≈ 2.67 µM) | 32 (≈ 42.8 µM) | 0.06 (≈ 0.0802 µM) | 4 (≈ 5.35 µM) | 2 (≈ 2.67 µM) | 16 (≈ 21.4 µM) | 0.06 (≈ 0.0802 µM) | 2 (≈ 2.67 µM) | ≤ 0.03 | 1 (≈ 1.34 µM)
7 | NCC[C@H](O)C(=O)N[C@@H]1C[C@H](N)[C@@H](O[C@H]2O[C@H](CN)[C@@H](O)[C@H](O)[C@H]2O)[C@H](O)[C@H]1O[C@H]1O[C@H](CO)[C@@H](O)[C@H](N)[C@H]1O [AMIKACIN] | ≤ 0.5 | ≤ 0.03 | 0.25 (≈ 0.427 µM) | 1 (≈ 1.71 µM) | 0.25 (≈ 0.427 µM) | 0.5 (≈ 0.854 µM) | 1 (≈ 1.71 µM) | 1 (≈ 1.71 µM) | 16 (≈ 27.3 µM) | 1 (≈ 1.71 µM) | 2 (≈ 3.42 µM) | 0.5 (≈ 0.854 µM) | 1 (≈ 1.71 µM) | 2 (≈ 3.42 µM) | 8 (≈ 13.7 µM)

The next lines start with the values.

Row | MIC (Mycobacterium alvei) [mg/L] | MIC [1] [mg/L] | MIC (Mycobacterium porcinum) [mg/L] | MIC (Mycobacterium septicum) [mg/L] | MIC [2] [mg/L] | MIC [3] [mg/L] | MIC (Mycobacterium wolinskyi) [mg/L] | MIC50 (Mycobacteroides chelonae) [mg/L] | MIC90 (Mycobacteroides chelonae) [mg/L] | MIC50 [4] [mg/L] | MIC90 [4] [mg/L] | MIC50 [5] [mg/L] | MIC90 [5] [mg/L] | MIC50 [6] [mg/L] | MIC90 [6] [mg/L] | Structure (SMILES)
8 | ≤ 0.03 | ≤ 0.03 | 0.06 (≈ 0.102 µM) | ≤ 0.03 | ≤ 0.03 | ≤ 0.03 | 0.12 (≈ 0.205 µM) | 0.12 (≈ 0.205 µM) | 0.5 (≈ 0.854 µM) | ≤ 0.03 | 0.25 (≈ 0.427 µM) | 0.06 (≈ 0.102 µM) | 0.06 (≈ 0.102 µM) | 0.06 (≈ 0.102 µM) | 0.5 (≈ 0.854 µM) | CN(C)c1cc(NC(=O)CNC(C)(C)C)c(O)c2c1C[C@H]1C[C@H]3[C@H](N(C)C)C(O)=C(C(N)=O)C(=O)[C@@]3(O)C(O)=C1C2=O [TIGECYCLINE]
9 | ≤ 0.03 | 0.12 (≈ 0.164 µM) | 8 (≈ 10.9 µM) | 2 (≈ 2.73 µM) | ≤ 0.03 | 32 (≈ 43.6 µM) | 128 (≈ 174 µM) | 0.5 (≈ 0.681 µM) | 32 (≈ 43.6 µM) | 64 (≈ 87.2 µM) | > 64 | 1 (≈ 1.36 µM) | 16 (≈ 21.8 µM) | 1 (≈ 1.36 µM) | 16 (≈ 21.8 µM) | CC[C@H]1OC(=O)[C@H](C)[C@@H](O[C@H]2C[C@@](C)(OC)[C@@H](O)[C@H](C)O2)[C@H](C)[C@@H](O[C@@H]2O[C@H](C)C[C@H](N(C)C)[C@H]2O)[C@](C)(O)C[C@@H](C)C(=O)[C@H](C)[C@@H](O)[C@]1(C)O [ERYTHROMYCIN]
10 | ≤ 0.03 | ≤ 0.03 | 8 | 32 | ≤ 0.03 | ≤ 0.03 | 0.25 | 8 | 64 | 4 | 64 | 8 | 32 | > 64 | > 64 | C[C@H]1c2cccc(O)c2C(=O)C2=C(O)[C@]3(O)C(=O)C(C(N)=O)=C(O)[C@@H](N(C)C)[C@@H]3[C@@H](O)[C@@H]21.O [DOXYCYCLINE]

Reference: ChEMBL document CHEMBL1275537, “In vitro activities of tigecycline and 10 other antimicrobials against nonpigmented rapidly growing mycobacteria” (2008)
